The values below come from ChEMBL document CHEMBL1139230, “New beta-alanine derivatives are orally available glucagon receptor antagonists” (J Med Chem, 2007).

Data set [1] concerns the target Glucagon receptor (Homo sapiens, UniProt P47871). Put plainly: Inhibition of human cloned glucagon receptor expressed in BHK cells. The format is cell-based. The procedure, abridged: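 Binding performed on plasma membranes from BHK cells expressing the cloned human glucagon receptor; IC50 values determined.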
The subject of a further data set is Liver microsomes. Nature of the data set: Metabolic turnover in rat liver microsomes at 10 uM. The data set is classed as ADME, Microsome. The essentials:
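Metabolic rate estimated by incubating compounds with rat liver microsomes, used to rank metabolic stability.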
In general terms: Liver microsomes are a subcellular fraction often used to study metabolism.

Data set [2] addresses Glucagon-like peptide 1 receptor (Homo sapiens, UniProt P43220). Nature of the data set: Inhibition of GLP1 receptor.
A short description of data set [3]: Bioavailability in rat at 4 mg/kg, po. The format is ADME, organism-based. The settings on record: in vivo. The procedure, abridged: (§1)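 Rats given the compound at 4 mg/kg orally and 2 mg/kg intravenously. Plasma profiles yielded Cmax, Tmax, AUC, oral availability (F) and plasma half-life; half-life was taken from the iv dose.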
In data set [4] the test system is Rattus norvegicus. Put plainly: AUC in rat at 4 mg/kg, po and 2 mg/kg, iv. The data set is classed as ADME, organism-based, Plasma. The settings on record: in vivo. The essentials:
as §1

A short description of data set [5]: Tmax in rat at 4 mg/kg, po and 2 mg/kg, iv. The format is ADME, organism-based. The settings on record: in vivo. The procedure, abridged:
as §1

The nature of data set [6]: Cmax in rat at 4 mg/kg, po and 2 mg/kg, iv. The format is ADME, organism-based. The following applies: in vivo. The essentials:
as §1

For data set [7], the system named is Rattus norvegicus. Nature of the data set: Reduction of blood glucose level in glucagon-challenged iv dosed Sprague-Dawley rat. The format is functional, organism-based. The essentials:
(§2)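 Rats were anesthetized and given the compound intravenously over a range of doses, 5 min before an exogenous glucagon load of 3 µg/kg. The read-out was the glucagon-stimulated rise in blood glucose.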

Data set [8] relates to Rattus norvegicus. Put plainly: Reduction of blood glucose level in glucagon-challenged iv dosed Sprague-Dawley rat at 3 mg/kg. More on the design: dose 3 mg/kg. The format is functional, organism-based. The essentials: as §2
Data set [9] deals with Glucagon receptor (Rattus norvegicus, UniProt P30082). Nature of the data set: Inhibition of rat glucagon receptor.
Data set [10] can be described thus: Metabolic stability in iv dosed dog. The format is ADME, organism-based, Canis lupus familiaris. The settings on record: in vivo. The essentials: (§3)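 Dogs dosed orally and intravenously; oral availability and half-life after iv dosing determined.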
The nature of data set [11]: Metabolic stability in rat at 2 mg/kg, iv. The data set is classed as ADME, organism-based. Further details: dose 2 mg/kg, route intravenous. The following applies: in vivo. The essentials:
as §1

Data set [12] is described as follows: Bioavailability in orally dosed dog. The settings on record: in vivo, po. The format is ADME, organism-based, Canis lupus familiaris. The essentials: as §3
The test system of data set [13] is Mus musculus. Put plainly: Blood glucose level in Umea ob/ob mouse at 100 mg/kg, po.
The subject of data set [14] is Mus musculus. Put plainly: Reduction of blood glucose level in Umea ob/ob mouse at 100 mg/kg, po after 4 hrs. The data set is classed as functional. The procedure, abridged: (§4)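 ob/ob mice (n = 6 per group), vehicle or compound at 100 mg/kg po. Blood glucose was measured before dosing and again at 2, 4, 6 and 24 h; the change from the predose value was reported.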

For data set [15], the system named is Mus musculus. Nature of the data set: Reduction of blood glucose level in Umea ob/ob mouse at 100 mg/kg, po after 6 hrs. The format is functional. The essentials: as §4
The species named for the next data set is Homo sapiens. Nature of the data set: Selectivity for glucagon receptor over GLP1 receptor.
Data set [16] deals with Rattus norvegicus. Put plainly: Reduction of blood glucose level in glucagon-challenged iv dosed Sprague-dawley rat at > 3 mg/kg. The data set is classed as functional, organism-based. More on the design: dose 3 mg/kg. The procedure, abridged: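 Anesthetized rats received the compound intravenously across a range of doses 5 min before a 3 µg/kg glucagon load. The rise in blood glucose was followed.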

Data set [17] has as its system Mus musculus. Nature of the data set: Reduction of blood glucose level in Umea ob/ob mouse at 100 mg/kg, po after 2 hrs. The data set is classed as functional. The procedure, abridged:
as §4

The subject of data set [18] is Mus musculus. Nature of the data set: Reduction in cumulative food intake in Umea ob/ob mouse at 100 mg/kg, po. The format is functional. The essentials:
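ob/ob mice given vehicle or compound at 100 mg/kg po; cumulative food intake per mouse recorded from 6 to 24 h postdose.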

The subject of data set [19] is Mus musculus. Nature of the data set: Reduction of blood glucose level in Umea ob/ob mouse at 100 mg/kg, po after 24 hrs. The data set is classed as functional. The procedure, abridged:
as §4

Calls of active or inactive are those of the source. The rule behind the calls is not given here. A value given as a limit tells only on which side of the number the result lay.

Sequence of Glucagon receptor (Homo sapiens, UniProt P47871) (P47871 whole entry): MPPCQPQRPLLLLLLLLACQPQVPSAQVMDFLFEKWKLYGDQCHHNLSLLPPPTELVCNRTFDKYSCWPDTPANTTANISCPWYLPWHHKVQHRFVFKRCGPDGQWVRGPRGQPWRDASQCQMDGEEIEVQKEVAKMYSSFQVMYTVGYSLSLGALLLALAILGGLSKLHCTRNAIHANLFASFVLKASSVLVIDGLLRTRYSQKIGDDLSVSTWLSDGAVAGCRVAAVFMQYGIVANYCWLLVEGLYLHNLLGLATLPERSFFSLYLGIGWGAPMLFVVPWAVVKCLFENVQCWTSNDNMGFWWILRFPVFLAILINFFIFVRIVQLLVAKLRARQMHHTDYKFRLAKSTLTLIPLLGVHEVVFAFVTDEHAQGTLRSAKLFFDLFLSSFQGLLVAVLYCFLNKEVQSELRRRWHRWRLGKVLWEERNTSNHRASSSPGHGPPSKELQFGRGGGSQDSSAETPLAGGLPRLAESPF
Sequence of Glucagon-like peptide 1 receptor (P43220 whole entry): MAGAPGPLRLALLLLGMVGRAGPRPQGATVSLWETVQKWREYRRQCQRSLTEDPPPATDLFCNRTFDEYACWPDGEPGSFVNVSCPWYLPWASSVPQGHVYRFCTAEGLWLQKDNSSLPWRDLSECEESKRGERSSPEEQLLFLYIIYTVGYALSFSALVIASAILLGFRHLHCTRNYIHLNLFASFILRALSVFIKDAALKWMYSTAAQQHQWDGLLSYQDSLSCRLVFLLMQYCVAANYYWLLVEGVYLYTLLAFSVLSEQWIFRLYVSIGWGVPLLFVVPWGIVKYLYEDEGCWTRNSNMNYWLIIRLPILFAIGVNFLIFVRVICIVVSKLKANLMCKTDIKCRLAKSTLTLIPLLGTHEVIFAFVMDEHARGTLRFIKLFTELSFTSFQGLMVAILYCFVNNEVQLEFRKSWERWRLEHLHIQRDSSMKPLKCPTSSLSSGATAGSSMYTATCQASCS
Sequence of Glucagon receptor (Rattus norvegicus, UniProt P30082) (P30082 whole entry): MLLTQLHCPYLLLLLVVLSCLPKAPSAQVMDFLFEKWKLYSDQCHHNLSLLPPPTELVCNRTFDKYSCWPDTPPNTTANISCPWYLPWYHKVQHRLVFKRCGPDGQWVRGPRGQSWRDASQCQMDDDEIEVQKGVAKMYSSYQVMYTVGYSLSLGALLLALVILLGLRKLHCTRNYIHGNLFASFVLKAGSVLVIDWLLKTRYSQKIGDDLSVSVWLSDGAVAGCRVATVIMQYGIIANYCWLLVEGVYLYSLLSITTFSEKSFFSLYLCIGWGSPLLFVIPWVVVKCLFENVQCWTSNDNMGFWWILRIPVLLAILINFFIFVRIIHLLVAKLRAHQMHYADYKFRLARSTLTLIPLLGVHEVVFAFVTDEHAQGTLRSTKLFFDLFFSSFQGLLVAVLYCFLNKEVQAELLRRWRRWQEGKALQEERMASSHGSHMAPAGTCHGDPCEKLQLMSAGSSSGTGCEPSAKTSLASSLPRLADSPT

What is called IC50 is the concentration that inhibits the measured activity by half. High values mean a need for much substance, low ones inhibition by little substance. On Glucagon receptor [1], `CC(C)(C)C1CCC(N(Cc2ccc(C(=O)NCC(=O)NO)cc2)C(=O)Nc2ccc(OC(F)(F)F)cc2)CC1` (centres undefined) yielded an IC50 of 2960 nM.

As for `CC(C)(C)C1CCC(N(Cc2ccc(C(=O)NCC(=O)O)cc2)C(=O)Nc2ccc(OC(F)(F)F)cc2)CC1` (centres undefined), the IC50 against Glucagon receptor [1] is 1700 nM. Against the preceding compound, the IC50 is about 1.7-fold lower.

`CC(C)(C)[C@H]1CC[C@H](N(Cc2ccc(C(=O)NCCC(=O)O)cc2)C(=O)Nc2ccc(OC(F)(F)F)cc2C#N)CC1` returned an Activity in the data set with Liver microsomes of 63 pmol/min. Moreover, the midpoint of inhibition against Glucagon receptor [1], the IC50, lay at 56 nM.

Compound `COCCCNC(=O)c1ccc(CN(C(=O)Nc2ccc(OC(F)(F)F)cc2)C2CCC(C(C)(C)C)CC2)cc1` (centres undefined) displayed an IC50 at Glucagon receptor [1] of over 10000 nM.

On to `O=C(O)CCNC(=O)c1ccc(CN(CCC(c2ccccc2)c2ccccc2)C(=O)c2ccc(Cl)nc2)cc1`, for which the figures for the 50% inhibitory concentration (IC50) (against Glucagon receptor [1]; in data set [2]) were 7000 nM and 100000 nM, respectively.

As a reminder, the bioavailability is dose-corrected exposure relative to a reference, in per cent. For orientation: AUC means concentration integrated over time. Read a high AUC as high exposure. By Tmax is commonly meant the time from dosing to the highest level. One may read the Cmax as the maximum level reached in the sampled fluid or tissue. The term half-life denotes how long it takes for the measured level to halve. Read a high half-life as slow loss. With `CC(C)(C)[C@H]1CC[C@H](N(Cc2ccc(C(=O)NCCC(=O)O)cc2)C(=O)Nc2ccc(OC(F)(F)F)cc2)CC1`, the bioavailability worked out at 17% in [3] and 10% in data set [12]. In addition, the exposure (AUC) with Rattus norvegicus [4] is 217 ng·h/mL. The values for the Activity in the data set with Liver microsomes and in the data set with Rattus norvegicus [7] were 100 pmol/min and “Dose-dependent effect”, respectively. Besides, the time of peak concentration (Tmax) in [5] was 1 h. In data set [6], this compound gave a Cmax of 106 ng/mL. Further, the 50% inhibitory concentration (IC50) stood at 55 nM against Glucagon receptor [1], 1000 nM in data set [2] and 56 nM on Glucagon receptor [9]. The result in the data set on Rattus norvegicus [8] was Active. Also, the half-life came to 1.68 h in data set [10] and 1.5 h in data set [11].

In the case of `CC(C)(C)[C@H]1CC[C@H](N(Cc2ccc(C(=O)NCCC(=O)O)cc2)C(=O)Nc2ccc(Cl)c(Cl)c2)CC1`, the Activity with Liver microsomes was determined as 232 pmol/min.

At Glucagon receptor [1], `O=C(O)CCNC(=O)c1ccc(CN(C(=O)Nc2ccc(OC(F)(F)F)cc2)C2CCC(C(=O)NCC3CC3)CC2)cc1` (centres undefined) had an IC50 of over 10000 nM.

For `O=C(O)CCNC(=O)c1ccc(CN(C(=O)Nc2cc(Cl)cc(Cl)c2)c2ccc(C3=CCCCC3)cc2)cc1`, the bioavailability in data set [3] worked out at 69%; in [12] it was 65%. Further, in the data set with Rattus norvegicus [4], the area under the curve (AUC) is 2970 ng·h/mL. Moreover, in data set [5], the Tmax is 1 h. Further, the Activity in the data set with Mus musculus [13] was 18.3 mM; in the data set on Mus musculus [14] it was 8.4 mM; in the data set with Rattus norvegicus [7], “Dose-dependent effect”; with Mus musculus [15], 9.5 mM; in the data set on Mus musculus [17], 6.8 mM; with Mus musculus [18], 8.4 g. This compound also yielded an Activity in the data set on Mus musculus [19] of 1.8 mM. Also, in [6], the Cmax came to 275 ng/mL. Also, the values for the IC50 (at Glucagon receptor [1]; in data set [2]; against Glucagon receptor [9]) were 27 nM, 4900 nM and 122 nM, respectively. In addition, in the data set filed under Homo sapiens, the Selectivity ratio is 180. The outcome in the data set with Rattus norvegicus [16] was Active. Moreover, the half-life in [10] was determined as 1.53 h; in data set [11] it was 1.37 h.

`O=C(O)CCNC(=O)c1ccc(CN(C(=O)Nc2ccc(SC(F)(F)F)cc2)C2Cc3ccccc3C2)cc1` came in with a 50% inhibitory concentration (IC50) at Glucagon receptor [1] of 262 nM.

In the data set on Liver microsomes, `CC(C)(C)[C@H]1CC[C@H](N(Cc2ccc(C(=O)NCCC(=O)O)cc2)C(=O)Nc2ccc(C#N)cc2OC(F)(F)F)CC1` came in with an Activity of 130 pmol/min.

For `COC1CCC(N(Cc2ccc(C(=O)NCCC(=O)O)cc2)C(=O)Nc2ccc(OC(F)(F)F)cc2)CC1` (centres undefined), the half-maximal inhibitory concentration (IC50) against Glucagon receptor [1] is over 10000 nM.

Turning to `CC(C)(C)[C@H]1CC[C@H](N(Cc2ccc(C(=O)NCCC(=O)O)cc2)C(=O)Nc2cc(C(F)(F)F)cc(C(F)(F)F)c2)CC1`, in the data set on Liver microsomes, the Activity came out at 139 pmol/min.

On to `CC(C)(C)C1CCC(N(Cc2ccc(C(=O)NCCCC(=O)O)cc2)C(=O)Nc2ccc(OC(F)(F)F)cc2)CC1` (centres undefined), for which, at Glucagon receptor [1], the IC50 is over 10000 nM.

Turning to `O=C(O)CCNC(=O)c1ccc(CN(CC(c2ccccc2)c2ccccc2)C(=O)c2csc3ccc(Cl)cc23)cc1`, the midpoint of inhibition at Glucagon receptor [1], the IC50, lay at 116 nM. This counts as sub-micromolar.

On to `CC(C)(C)[C@H]1CC[C@H](N(Cc2ccc(C(=O)NCCC(=O)O)cc2)C(=O)Nc2ccc(C#N)cc2)CC1`, for which the IC50 against Glucagon receptor [1] is 1050 nM. Against the preceding compound, the IC50 is about 9.1-fold higher.

Regarding `CC(C)(CC(=O)O)NC(=O)c1ccc(CN(C(=O)Nc2ccc(OC(F)(F)F)cc2)C2CCC(C(C)(C)C)CC2)cc1` (centres undefined), the IC50 at Glucagon receptor [1] was over 10000 nM.

In turn, `CC(C)(C)C1CCC(N(Cc2ccc(C(=O)NCCC(N)=O)cc2)C(=O)Nc2ccc(OC(F)(F)F)cc2)CC1` (centres undefined) registered an IC50 at Glucagon receptor [1] of over 10000 nM.

As to `CC(C)c1ccc(NC(=O)N(Cc2ccc(C(=O)NCCC(=O)O)cc2)[C@H]2CC[C@H](C(C)(C)C)CC2)cc1`, the bioavailability in [3] was found to be 2%. In the data set on Rattus norvegicus [4], the area under the curve (AUC) worked out at 43.3 ng·h/mL. Also, the Activity in the data set on Liver microsomes is given as 283 pmol/min. Moreover, the time to peak (Tmax) in data set [5] is 0.25 h. The same compound had a maximum concentration (Cmax) in data set [6] of 40 ng/mL. At Glucagon receptor [1], this compound came in with an IC50 of 35 nM. The half-life in data set [11] worked out at 0.333 h.

Regarding `CCCCC(CC)N(Cc1ccc(C(=O)NCCC(=O)O)cc1)C(=O)Nc1ccc(OC(F)(F)F)cc1` (centres undefined), 141 nM corresponded to half-maximal inhibition against Glucagon receptor [1] (IC50).

Take `O=C(O)CCNC(=O)c1ccc(CN(C(=O)Nc2ccc(OC(F)(F)F)cc2)c2ccc(C3CCCCC3)cc2)cc1`: in data set [3], the bioavailability came to 54%. For the same compound, the AUC in the data set on Rattus norvegicus [4] was determined as 1600 ng·h/mL. Besides, the time to peak (Tmax) in [5] is 4 h. The compound also yielded a Cmax in [6] of 316 ng/mL. Also, the 50% inhibitory concentration (IC50) at Glucagon receptor [1] turned out to be 61 nM. The half-life in data set [11] amounted to 1.07 h.

In turn, `CCCCc1ccc(NC(=O)N(Cc2ccc(C(=O)NCCC(=O)O)cc2)C2Cc3ccccc3C2)cc1` had an IC50 against Glucagon receptor [1] of 179 nM.

Turning to `CCCC1CCC(N(Cc2ccc(C(=O)NCCC(=O)O)cc2)C(=O)Nc2ccc(OC(F)(F)F)cc2)CC1` (centres undefined), the midpoint of inhibition on Glucagon receptor [1], the IC50, lay at 122 nM.

Compound `O=C(O)CCNC(=O)c1ccc(CN(C(=O)Nc2ccc(OC(F)(F)F)cc2)C2CCC(C(=O)O)CC2)cc1` (centres undefined) showed an IC50 on Glucagon receptor [1] of over 10000 nM.

At Glucagon receptor [1], `CC(C)(C)C1CCC(N(Cc2ccc(C(=O)N3CCCC(C(=O)O)C3)cc2)C(=O)Nc2ccc(OC(F)(F)F)cc2)CC1` (centres undefined) yielded an IC50 of 1000 nM.

Compound `CNC(=O)C1CCC(N(Cc2ccc(C(=O)NCCC(=O)O)cc2)C(=O)Nc2ccc(OC(F)(F)F)cc2)CC1` (centres undefined) had an IC50 against Glucagon receptor [1] of over 10000 nM.
